Laboratory results as given in ChEMBL document CHEMBL5335788, “Synthesis and evaluation of aromatic BDSF bioisosteres on biofilm formation and colistin sensitivity in pathogenic bacteria” (Eur J Med Chem, 2023).
Calls of active or inactive are those of the source. The calls are words filed in the database; no cut-off is given here.

Columns and labels:
Burkholderia multivorans [1] = assay: Potentiation of colistin-induced antibacterial activity against Burkholderia multivorans B10 assessed as colistin MIC at 50 uM incubated for 20 hrs by susceptibility testing (Rvb > 128 ug/ml); type: functional
Method in brief: (§1)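 Colistin MIC by broth microdilution in cation-adjusted Mueller-Hinton broth, log-phase cells at final 5×10^5 cfu/mL. Two-fold colistin dilutions in duplicate with sulfonamide at final 0.05 mM (from 10 mM DMSO stock); 20 h at 37 °C. OD550 read. MIC taken as the lowest colistin level reducing growth ≥80% versus growth control. At least two replicates.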

Acinetobacter baumannii [2] = assay: Antimicrobial activity against Acinetobacter baumannii ATCC 15308 assessed as microbial growth inhibition at 50 uM incubated for 20 hrs by broth microdilution method; type: functional, organism-based
Method in brief: (§2)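 Overnight cultures in cation-adjusted Mueller-Hinton broth, subcultured 1:100; log-phase cells at final 1×10^5 cfu/mL exposed to sulfonamide at final 0.05 mM (from 10 mM DMSO stock) for 20 h at 37 °C. OD550 read after shaking. Growth expressed as percent of 0.5% DMSO control wells. Screened at least twice.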

Escherichia coli [3] = assay: Antimicrobial activity against Escherichia coli ATCC 9637 assessed as microbial growth inhibition at 50 uM incubated for 20 hrs by broth microdilution method; type: functional, organism-based; method in brief: as §2
Pseudomonas aeruginosa [4] = assay: Antimicrobial activity against Pseudomonas aeruginosa PAO1 assessed as microbial growth inhibition at 50 uM incubated for 20 hrs by broth microdilution method; type: functional, organism-based; method in brief: as §2
Acinetobacter baumannii [5] = assay: Inhibition of biofilm formation in Acinetobacter baumannii ATCC 15308 at 0.05 mM incubated for 24 hrs by crystal violet method relative to control; type: functional; conditions: ATCC 15308, 24 h
Method in brief: (§3)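 Crystal violet assay in LB: log-phase bacteria at final 1×10^5 cfu/mL with sulfonamide at final 0.05 mM, 24 h at 37 °C. Biomass read at OD620, then wells washed, biofilm heat-fixed 65 °C 15 min, stained 0.1% crystal violet 15 min, dye eluted in 30% acetic acid, OD550 read. Neat DMSO control taken as 100%. Duplicates, at least two independent experiments; one-way ANOVA.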

Pseudomonas aeruginosa [6] = assay: Inhibition of biofilm formation in Pseudomonas aeruginosa PAO1 at 0.05 mM incubated for 24 hrs by crystal violet method; type: functional, organism-based; method in brief: as §3
[7] = system: Stenotrophomonas maltophilia; assay: Inhibition of biofilm formation in Stenotrophomonas maltophilia K279a clinical isolate of rpf-1 subpopulation at 0.05 mM incubated for 24 hrs by crystal violet method; type: functional, organism-based; method in brief: as §3
Acinetobacter baumannii [8] = assay: Potentiation of colistin-induced antibacterial activity against Acinetobacter baumannii ATCC 15308 assessed as colistin MIC at 50 uM incubated for 20 hrs by susceptibility testing (reference value: 0.25 to 0.5 ug/ml); type: functional; method in brief: as §1
Escherichia coli [9] = assay: Potentiation of colistin-induced antibacterial activity against Escherichia coli ATCC 9637 assessed as colistin MIC at 50 uM incubated for 20 hrs by susceptibility testing (reference value: 0.125 to 0.25 ug/ml); type: functional; method in brief: as §1
Burkholderia cepacia = assay: Potentiation of colistin-induced antibacterial activity against Burkholderia cepacia R6193 assessed as colistin MIC at 50 uM incubated for 20 hrs by susceptibility testing (Rvb > 256 ug/ml); type: functional; method in brief: as §1
Burkholderia cenocepacia = assay: Potentiation of colistin-induced antibacterial activity against Burkholderia cenocepacia 289 assessed as colistin MIC at 50 uM incubated for 20 hrs by susceptibility testing (Rvb > 256 ug/ml); type: functional; method in brief: as §1
Pseudomonas aeruginosa [10] = assay: Potentiation of colistin-induced antibacterial activity against Pseudomonas aeruginosa assessed as colistin MIC at 50 uM incubated for 20 hrs by susceptibility testing (reference value: 1 to 2 ug/ml); type: functional; method in brief: as §1
[11] = system: Stenotrophomonas maltophilia; assay: Potentiation of colistin-induced antibacterial activity against Stenotrophomonas maltophilia K279a assessed as colistin MIC at 50 uM incubated for 20 hrs by susceptibility testing (reference value: 2 to 8 ug/ml); type: functional; method in brief: as §1
Burkholderia multivorans [12] = assay: Inhibition of biofilm formation in Burkholderia multivorans B10 at 0.05 mM incubated for 24 hrs by crystal violet method relative to control; type: functional; conditions: B10, 24 h; method in brief: as §3
Escherichia coli [13] = assay: Inhibition of biofilm formation in Escherichia coli ATCC 9637 at 0.05 mM incubated for 24 hrs by crystal violet method relative to control; type: functional; conditions: ATCC 9637, 24 h; method in brief: as §3

SMILES	MIC (Burkholderia multivorans [1])	growth inhibition (GI) (Acinetobacter baumannii [2])	growth inhibition (GI) (Escherichia coli [3])	growth inhibition (GI) (Pseudomonas aeruginosa [4])	inhibition at 50 µM (Acinetobacter baumannii [5])	inhibition (Pseudomonas aeruginosa [6])	inhibition [7]	MIC (Acinetobacter baumannii [8])	MIC (Escherichia coli [9])	MIC (Burkholderia cepacia)	MIC (Burkholderia cenocepacia)	MIC (Pseudomonas aeruginosa [10])	MIC [11]	inhibition at 50 µM (Burkholderia multivorans [12])	inhibition at 50 µM (Escherichia coli [13])
CCCCCCCCCc1ccccc1C(=O)NS(=O)(=O)c1ccc(OC)cc1	> 128 µg/mL	inactive	inactive	inactive	41%	inactive	inactive	0.25 µg/mL	0.25 µg/mL	> 256 µg/mL	> 256 µg/mL	1 µg/mL	1 µg/mL		
CCCCCCCCCc1ccccc1C(=O)NS(=O)(=O)c1ccccc1	> 128 µg/mL	inactive	inactive	inactive		inactive	inactive	0.25 µg/mL	0.25 µg/mL	> 256 µg/mL	> 256 µg/mL	1 µg/mL	0.5 µg/mL		
CCCCCCCCCc1ccccc1C(=O)NS(=O)(=O)c1ccc(C(C)(C)C)cc1	> 128 µg/mL	inactive	inactive	inactive		inactive	inactive	0.5 µg/mL	0.5 µg/mL	> 256 µg/mL	> 256 µg/mL	1 µg/mL	4 µg/mL	> 35%	
CCCCCCCCCc1ccccc1C(=O)NS(=O)(=O)c1ccc(Cl)cc1	> 128 µg/mL	inactive	inactive	inactive		inactive	inactive	1 µg/mL	1 µg/mL	> 256 µg/mL	> 256 µg/mL	4 µg/mL	2 µg/mL	47%	59%
CCCCCCCCCc1ccccc1C(=O)NS(=O)(=O)c1ccccc1F	> 128 µg/mL	inactive	inactive	inactive	27%	inactive	inactive	0.25 µg/mL	0.25 µg/mL	> 256 µg/mL	> 256 µg/mL	1 µg/mL	1 µg/mL		
CCCCCCCCCc1ccccc1C(=O)NS(=O)(=O)c1ccccc1Br	> 128 µg/mL	inactive	inactive	inactive	30%	inactive	inactive	0.5 µg/mL	0.5 µg/mL	> 256 µg/mL	> 256 µg/mL	1 µg/mL	0.5 µg/mL	38%	43%
CCCCCCCCCc1ccccc1C(=O)NS(=O)(=O)c1cccc(F)c1	> 128 µg/mL	inactive	inactive	inactive	27%	inactive	inactive	0.25 µg/mL	0.25 µg/mL	> 256 µg/mL	> 256 µg/mL	1 µg/mL	0.5 µg/mL		
CCCCCCCCCc1ccccc1C(=O)NS(=O)(=O)c1ccc([N+](=O)[O-])cc1	> 128 µg/mL	inactive	inactive	inactive	50%	inactive	inactive	0.5 µg/mL	0.5 µg/mL	> 256 µg/mL	> 256 µg/mL	2 µg/mL	1 µg/mL		
CCCCCCCCC/C=C\C(=O)O	> 128 µg/mL	inactive	inactive	inactive	38%	inactive	inactive	0.125 µg/mL	0.063 µg/mL	> 256 µg/mL	> 256 µg/mL	1 µg/mL	0.5 µg/mL		
CCCCCCCCCc1ccccc1C(=O)NS(=O)(=O)C1CC1	> 128 µg/mL	inactive	inactive	inactive		inactive	inactive	0.125 µg/mL	0.125 µg/mL	> 256 µg/mL	> 256 µg/mL	1 µg/mL	1 µg/mL		
CCCCCCCCCc1ccccc1C(=O)NS(=O)(=O)CCC(F)(F)F	> 128 µg/mL	inactive	inactive	inactive		inactive	inactive	0.25 µg/mL	0.25 µg/mL	> 256 µg/mL	> 256 µg/mL	1 µg/mL	0.5 µg/mL		
